Tests used:
HCT-116 [1] = assay: Growth inhibition of human HCT116 cells after 24 hrs by alamar blue assay; type: functional; conditions: HCT-116, 72 h, in the assay text read “after 72 hrs” for “after 24 hrs”
Outline: (§1)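 Cells came from ATCC and were grown with penicillin/streptomycin and FBS: HCT116 in McCoy's 5A, Daudi in RPMI. They were seeded at 5000 cells/well; after 24 h, compounds in medium were added at various concentrations for 72 h at 37 °C, 5% CO₂. AlamarBlue was then added for 3 h, fluorescence read (ex 530 / em 590 nm), and % cell growth calculated.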

HCT-116 [2] = assay: Growth inhibition of human HCT116 cells at 100 uM after 24 hrs by alamar blue assay; type: functional; conditions: HCT-116, 72 h, in the assay text read “after 72 hrs” for “after 24 hrs”; outline: as §1
[3] = molecular target: T1, NAD-dependent protein deacetylase sirtuin-1 (Homo sapiens, UniProt Q96EB6); assay: Inhibition of human recombinant SIRT1 by fluorimetric analysis
T1 sequence (Q96EB6 whole entry): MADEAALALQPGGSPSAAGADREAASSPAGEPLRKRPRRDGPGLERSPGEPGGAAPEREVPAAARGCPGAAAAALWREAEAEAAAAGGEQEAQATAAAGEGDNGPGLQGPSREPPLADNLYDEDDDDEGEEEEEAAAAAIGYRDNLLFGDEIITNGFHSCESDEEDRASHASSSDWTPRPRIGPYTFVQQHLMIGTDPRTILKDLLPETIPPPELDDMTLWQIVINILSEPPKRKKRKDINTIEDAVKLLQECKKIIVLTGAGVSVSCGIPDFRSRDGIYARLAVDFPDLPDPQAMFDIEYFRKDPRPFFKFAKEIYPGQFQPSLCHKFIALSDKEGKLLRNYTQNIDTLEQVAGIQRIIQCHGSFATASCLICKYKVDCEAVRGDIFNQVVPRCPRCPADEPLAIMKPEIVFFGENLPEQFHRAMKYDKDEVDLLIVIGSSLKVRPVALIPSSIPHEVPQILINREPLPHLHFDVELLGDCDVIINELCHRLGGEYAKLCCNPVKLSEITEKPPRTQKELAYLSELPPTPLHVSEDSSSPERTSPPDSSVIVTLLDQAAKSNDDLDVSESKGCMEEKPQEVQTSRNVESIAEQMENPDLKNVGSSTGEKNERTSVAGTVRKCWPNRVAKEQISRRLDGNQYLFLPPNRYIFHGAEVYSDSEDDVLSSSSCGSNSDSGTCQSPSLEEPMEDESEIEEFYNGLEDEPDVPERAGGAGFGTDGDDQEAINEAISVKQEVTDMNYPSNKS
Outline: (§2)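 Recombinant human SIRT1 was incubated at 37 °C with Fluor de Lys-SIRT1 substrate, NAD⁺ and a range of sample concentrations. After 60 min the reaction was stopped with Fluor de Lys Developer II containing nicotinamide. Fluorescence (ex 360 nm / em 460 nm) was read 45 min later, and % inhibition was taken relative to control wells.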

Daudi [4] = assay: Growth inhibition of human Daudi cells at 100 uM after 24 hrs by alamar blue assay; type: functional; conditions: 72 h, in the assay text read “after 72 hrs” for “after 24 hrs”; outline: as §1
Daudi [5] = assay: Growth inhibition of human Daudi cells after 24 hrs by alamar blue assay; type: functional; conditions: 72 h, in the assay text read “after 72 hrs” for “after 24 hrs”; outline: as §1
[6] = molecular target: T1, NAD-dependent protein deacetylase sirtuin-1; assay: Inhibition of human recombinant SIRT1 at 300 uM by fluorimetric analysis; outline: as §2

GI50 (HCT-116 [1]) [µM]	IC50 [3] [µM]	GI50 (Daudi [5]) [µM]	inhibition (INH) [6] [%]	SMILES	inhibition at 100 µM (HCT-116 [2]) [%]	inhibition at 100 µM (Daudi [4]) [%]
43	52	26		NC(=O)c1ccccc1Nc1cccc(-c2ccccc2)c1	126	108
50	58	31		NC(=O)c1ccccc1Nc1cccc(Oc2ccccc2)c1	126	103
> 100	58	> 100		NC(=O)c1ccccc1Nc1cccc(/C=C/C(=O)O)c1	0	0
	78			NC(=O)c1ccccc1Sc1ccccc1		
	65			COC(=O)/C=C/c1cccc(Nc2ccccc2C(N)=O)c1		
	68			Cc1cccc(Nc2ccccc2C(N)=O)c1		
> 100	60	> 100		NC(=O)c1ccccc1Nc1cccc(CO)c1	4	0
	89			NC(=O)c1ccccc1Nc1cccc(Sc2ccccc2)c1		
			36	NC(=O)c1ccccc1Nc1ccc(-c2ccccc2)cc1		
> 100	72	> 100		NC(=O)c1ccccc1Nc1cccc(CCO)c1	12	6
> 100	56	77		NC(=O)c1ccccc1Nc1ccccc1 [ANILINOBENZAMIDE]	21	74

— ChEMBL document CHEMBL1153494, “Design, synthesis, enzyme inhibition, and tumor cell growth inhibition of 2-anilinobenzamide derivatives as SIRT1 inhibitors” (Bioorg Med Chem, 2009)
